# Measurements taken from ChEMBL document CHEMBL4339193, “Phenotypic Screening-Based Identification of 3,4-Disubstituted Piperidine Derivatives as Macrophage M2 Polarization Modulators: An Opportunity for Treating Multiple Sclerosis” (J Med Chem, 2019).
# Active and inactive are the calls of the source. The calls are words filed in the database; no cut-off is given here.
# Key:
# Mus musculus [1] = assay: (§1) Induction of M2 polarization in C57BL/6J mouse model of MOG (35 to 55 residues)/pertussis toxin/complete Freund's adjuvant-induced experimental allergic encephalomyelitis assessed as CD206 level in CNS at 200 mg/kg, ig administered daily starting from 7 days post-immunization measured after 13 to 19 days post-immunization by flow cytometry analysis (reference value: 7.8%); format: functional
# Method in brief: (§2)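 MOG35-55/CFA EAE mice were dosed daily in saline from day 7 and sampled between days 13 and 19. Cells came from spleen and dLN by mechanical dissociation and from CNS by collagenase IV/Percoll. They were stained for F4/80 with CD206 (M2) or CD86 (M1), and each was read by flow cytometry as a percentage of total F4/80+ macrophages.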
# Mus musculus [2] = assay: as §1, with “spleen” for “CNS”, “23.4%)” for “7.8%)”; format: functional; method in brief: as §2
# BMDM [3] = assay: Modulation of M2 polarization in C57BL/6J mouse BMDM cells assessed as up regulation of CD206 expression at 300 nM measured after 24 hrs by FACS analysis; format: functional, cell-based
# Method in brief: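 BMDMs exposed to compound (300 nM, or a range of concentrations) for 24 h. Stained for F4/80 and CD206; % CD206+F4/80+ cells read by flow cytometry. Mean ± SEM, at least three independent experiments.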
# BMDM [4] = assay: Inhibition of LPS-induced M1 polarization in C57BL/6J mouse BMDM cells assessed as down regulation of Inos mRNA expression at 300 nM measured after 24 hrs by qRT-PCR analysis; format: functional, cell-based
# Method in brief: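 BMDMs pre-incubated 24 h with 50 ng/ml LPS to induce M1, then treated 24 h with 300 nM compound. Total RNA extracted with Trizol; Mcp1, Inos and Cd86 mRNA measured by qRT-PCR. Mean ± SEM.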
# Mus musculus [5] = assay: Antiinflammatory activity in C57BL/6J mouse model of MOG (35 to 55 residues)/pertussis toxin/complete Freund's adjuvant-induced experimental allergic encephalomyelitis assessed as reduction in development of clinical symptoms at 200 mg/kg, ig administered daily starting from 7 days post-immunization up to 26 days; format: functional, organism-based
# Method in brief: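 MOG35-55/CFA EAE mice received daily saline vehicle, 100 or 200 mg/kg drug, or dexamethasone 10 mg/kg from day 7 post-immunisation. Clinical signs were scored on a 0-5 scale (e.g. 3 = complete bilateral hind limb paralysis, 5 = death). Mean scores used n=5.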
# BMDM [6] = assay: Inhibition of LPS-induced M1 polarization in C57BL/6J mouse BMDM cells assessed as down regulation of CD86 expression measured after 24 hrs by FACS analysis; format: functional, cell-based
# Method in brief: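 BMDMs pretreated with 50 ng/ml LPS for 24 h, then given compound (300 nM, or a range of concentrations) for 24 h. Stained for F4/80 and CD86; % CD86+F4/80+ cells read by flow cytometry. Mean ± SEM, at least three independent experiments.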
# RAW264.7 [7] = assay: Inhibition of M1 polarization in mouse RAW264.7 cells assessed as down regulation of IL6R mRNA expression at 300 nM measured after 24 hrs by qRT-PCR analysis; format: functional, cell-based
# RAW264.7 [8] = assay: Modulation of M2 polarization in mouse RAW264.7 cells assessed as up regulation of MRC1 mRNA expression at 300 nM measured after 24 hrs by qRT-PCR analysis; format: functional, cell-based
# RAW264.7 [9] = assay: Modulation of M2 polarization in mouse RAW264.7 cells assessed as up regulation of CCR7 mRNA expression at 300 nM measured after 24 hrs by qRT-PCR analysis; format: functional, cell-based
# RAW264.7 [10] = assay: Modulation of M2 polarization in mouse RAW264.7 cells assessed as up regulation of IL13RA1 mRNA expression at 300 nM measured after 24 hrs by qRT-PCR analysis; format: functional, cell-based
# [11] = Half life in Sprague-Dawley rat at 50 mg/kg, po administered as single dose via gavage by LC/MS analysis; format: ADME, organism-based; settings: in vivo
# Method in brief: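 Single dose in rats; venous blood (100 µL) drawn at 0, 0.5, 1, 2, 4, 8 and 12 h, plasma separated by centrifugation and held at -20 °C. Compound measured by LC/MS; Cmax, Tmax, t1/2 and AUC derived from the concentration–time data.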
# Mus musculus [12] = assay: as §1, with “Antiinflammatory activity” for “Induction of M2 polarization”, “effect on Treg cell population” for “CD206 level”, “CNS by measuring change in CD4 level” for “CNS”, “analysis” for “analysis (reference value: 7.8%)”; format: functional, organism-based
# Method in brief: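 MOG35-55/CFA EAE mice were dosed daily in saline from day 7 and sampled between days 13 and 19. Spleens and dLNs were mechanically dissociated to single cells. CNS cells came from collagenase IV digestion and a 70%/30% Percoll gradient. Cells were surface-stained with fluorochrome antibodies, including CD4, CD11b, CD11c and MHC-II, and analysed by flow cytometry.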
# [13] = biological target: RAC-alpha serine/threonine-protein kinase (Mus musculus) (UniProt P31750); assay: Stimulation of AKT phosphorylation at 473 residue in mouse RAW264.7 cells at 300 nM measured after 4 to 24 hrs by Western blot analysis; format: cell-based
# Method in brief: (§3)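 Cell lysates separated by SDS-PAGE, transferred to PVDF and probed for Akt, p-Akt(308), p-Akt(473), Stat3, p-Stat3(Y705), Stat6 and p-Stat6; ECL detection, GAPDH as loading control.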
# [14] = biological target: T1, Signal transducer and transcription activator 6 (Mus musculus) (UniProt P52633); assay: Stimulation of STAT6 phosphorylation at […] residue in mouse RAW264.7 cells at 300 nM measured after 4 to 24 hrs by Western blot analysis; format: cell-based; method in brief: as §3
# T1 sequence (whole entry): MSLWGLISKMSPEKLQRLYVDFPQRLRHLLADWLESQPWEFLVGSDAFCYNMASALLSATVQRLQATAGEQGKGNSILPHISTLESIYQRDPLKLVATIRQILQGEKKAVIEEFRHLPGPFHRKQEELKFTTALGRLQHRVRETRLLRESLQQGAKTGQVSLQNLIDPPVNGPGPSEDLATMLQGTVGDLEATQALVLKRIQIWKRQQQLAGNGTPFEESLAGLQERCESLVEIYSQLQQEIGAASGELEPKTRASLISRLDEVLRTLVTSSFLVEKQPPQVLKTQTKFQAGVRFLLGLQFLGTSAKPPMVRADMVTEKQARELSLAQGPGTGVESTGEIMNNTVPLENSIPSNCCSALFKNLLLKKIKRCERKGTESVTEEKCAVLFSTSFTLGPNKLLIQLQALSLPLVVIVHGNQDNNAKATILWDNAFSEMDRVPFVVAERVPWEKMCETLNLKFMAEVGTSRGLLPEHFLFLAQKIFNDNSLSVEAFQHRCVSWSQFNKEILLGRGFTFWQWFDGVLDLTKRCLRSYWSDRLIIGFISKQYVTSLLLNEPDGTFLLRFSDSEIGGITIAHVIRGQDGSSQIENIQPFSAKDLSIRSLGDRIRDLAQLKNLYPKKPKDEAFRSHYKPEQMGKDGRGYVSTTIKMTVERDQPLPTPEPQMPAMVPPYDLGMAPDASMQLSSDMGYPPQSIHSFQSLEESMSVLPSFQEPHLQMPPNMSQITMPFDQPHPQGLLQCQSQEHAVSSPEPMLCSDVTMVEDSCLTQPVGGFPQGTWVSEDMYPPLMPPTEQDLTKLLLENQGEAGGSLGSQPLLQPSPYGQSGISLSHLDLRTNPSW
# Chain of RAC-alpha serine/threonine-protein kinase (Mus musculus) (P31750 whole entry): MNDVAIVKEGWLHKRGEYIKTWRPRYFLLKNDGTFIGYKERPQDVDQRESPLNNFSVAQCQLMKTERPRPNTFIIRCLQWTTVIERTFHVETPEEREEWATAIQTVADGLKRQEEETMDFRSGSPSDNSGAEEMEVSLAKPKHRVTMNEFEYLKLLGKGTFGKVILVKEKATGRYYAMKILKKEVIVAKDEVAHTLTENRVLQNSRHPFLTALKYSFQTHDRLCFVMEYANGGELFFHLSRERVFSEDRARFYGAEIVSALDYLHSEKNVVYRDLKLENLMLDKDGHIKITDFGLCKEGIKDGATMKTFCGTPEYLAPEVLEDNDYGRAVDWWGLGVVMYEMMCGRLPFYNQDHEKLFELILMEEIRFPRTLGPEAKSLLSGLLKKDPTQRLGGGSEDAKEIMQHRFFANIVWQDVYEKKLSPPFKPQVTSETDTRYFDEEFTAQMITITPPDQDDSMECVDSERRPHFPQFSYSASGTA
smiles,measurement,setting,value
Cl.Cn1ncc(Cl)c1-c1ccc(C(=O)N[C@@H]2CNCC[C@H]2c2cccc(F)c2)cc1,Activity,Mus musculus [1],12.7%
same,Activity,Mus musculus [2],37.2%
same,Activity,BMDM [3],Active
same,inhibition,BMDM [4],Active
same,Activity,Mus musculus [5],Active
same,inhibition,BMDM [6],Dose-dependent effect
same,inhibition,RAW264.7 [7],Active
same,Activity,RAW264.7 [8],Active
same,Activity,RAW264.7 [9],Active
same,Activity,RAW264.7 [10],Active
same,half-life,[11],7.77 h
same,Activity,Mus musculus [12],inactive
same,Activity,[13],Active
same,Activity,[14],inactive
